# Bioassay records: PubChem BioAssay, Broad Institute
# Sampled rows, rich in hits. Any-hit rate of the full collection: about 2.2%.
# CFTR F508del cor: CFTR F508del correction in bronchial cells; CFBE cells, YFP halide quenching; stimulated with forskolin plus potentiator P3; % fluorescence drop versus neutral controls; activity (quench increase), % at 7.58 µM; 350,000 tested, 0.36% active;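 active = mean added fluorescence quench of at least 8% versus neutral control, with both replicates also reaching 8%; inconclusive = only one of the mean or replicate conditions met; inactive = mean below 8% and not both replicates reaching 8%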;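 also: cells transiently co-express mutant CFTR-F508del with the halide-sensitive YFP; corrector assay measuring rescue of mutant channel to the surface after 24 h compound exposure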
# dFosB activator: mouse delta FosB homodimer activation; P13346; purified delta FosB, TAMRA-CDK5 oligo fluorescence polarization; percent of positive-control signal above neutral wells; activation, % at 25 µM; 340,000 tested, 0.99% active; AID 493131;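 active = mean activation above about 17%, with every replicate also reaching it, limit read from the data, passing the limit was not always enough; inconclusive = only one of the two conditions met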
# Target sequence (P13346 whole entry, looked up): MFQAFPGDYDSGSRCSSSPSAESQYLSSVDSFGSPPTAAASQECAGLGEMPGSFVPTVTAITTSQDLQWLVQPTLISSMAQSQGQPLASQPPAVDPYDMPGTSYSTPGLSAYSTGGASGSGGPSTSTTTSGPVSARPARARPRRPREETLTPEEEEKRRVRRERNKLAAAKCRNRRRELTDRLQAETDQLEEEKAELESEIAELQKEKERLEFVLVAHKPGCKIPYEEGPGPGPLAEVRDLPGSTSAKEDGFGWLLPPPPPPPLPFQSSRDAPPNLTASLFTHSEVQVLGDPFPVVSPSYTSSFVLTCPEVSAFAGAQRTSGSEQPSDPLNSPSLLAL
# S100A4 MyoIIA: inhibitors of human S100A4 binding to myosin IIA peptide; P26447; S100A4/TAMRA-MyoIIA peptide fluorescence polarization; inhibition, % at 10.7 µM; 360,000 tested, 0.14% active;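 active = mean inhibition of at least 70% across replicates, with every replicate also reaching that level; inconclusive = mean inhibition reaches 70% but some replicates fall short; inactive = mean inhibition below 70%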
# Target sequence (P26447 whole entry, looked up): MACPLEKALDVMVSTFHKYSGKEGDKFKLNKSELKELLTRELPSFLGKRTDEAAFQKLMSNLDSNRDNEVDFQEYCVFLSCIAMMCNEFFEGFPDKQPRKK
#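 Test system: S100A4 monomer protein. Medium: HEPES buffer with Ca2+, pH 7.2. Reagent: fluorescent myosin IIA peptide, 5 nM. Compound dosing: single-point compound testing. Timing: 5 min between mix addition and reading. Benchmarks: DMSO neutral and TFP positive wells.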
# FGF22 binding: FGF22 (human) thermal shift binding. Q9HCT0. recombinant FGF22 thermal shift, SYPRO orange fluorescence; percent of sucrose octasulfate shift, DMSO zero. activity (Tm shift, normalised), % at 9.99 µM. 340,000 tested, 1.5% active. AID 651658;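 active = mean Tm shift, scaled 0 neutral to 100 positive control, at about 1.3% or above, every replicate too, limit read from the data; inconclusive = no clear call, values can overlap the other calls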
# Target sequence (Q9HCT0 whole entry, looked up): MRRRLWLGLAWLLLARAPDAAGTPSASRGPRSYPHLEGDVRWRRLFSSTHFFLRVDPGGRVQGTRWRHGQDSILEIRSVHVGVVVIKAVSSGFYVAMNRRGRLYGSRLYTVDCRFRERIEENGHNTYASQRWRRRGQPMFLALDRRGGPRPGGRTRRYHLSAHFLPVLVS
# Active calls of the source: *; ? = inconclusive; / = no result shown.
SMILES,CFTR F508del cor,dFosB activator,S100A4 MyoIIA,FGF22 binding
O=C(N/N=C1/CCCc2ccccc21)c1cc([N+](=O)[O-])cc([N+](=O)[O-])c1,1.3,/,4.8,42.9*
CC(=O)N1CCN(CC(=O)Nc2ccc3c(c2)CCC3)CC1,6.7,-9.6,2.8,44.5*
O=C(COC(=O)c1cc([N+](=O)[O-])ccc1N1CCOCC1)Nc1c(Cl)cccc1Cl,11.1*,-1.8,-11.2,-0.5
O=C(COC(=O)Cc1cccs1)Nc1ccccc1Cl,-2.4,2.0,-3.3,-0.1
COc1ccc(C#Cc2ccc([C@@H]3[C@@H](CO)N4CCCCN(C(=O)Nc5ccc(F)cc5)C[C@@H]34)cc2)cc1,1.7,/,102.3*,-0.6
O=c1[nH][nH]c2cc(=O)n(-c3cccc(C(F)(F)F)c3)nc12,-1.0,-15.6,10.6,0.2
O=C(O)COC(=O)Cc1ccccc1Nc1c(Cl)cccc1Cl,16.5*,-3.1,1.9,0.0
CN(C)S(=O)(=O)c1ccc2c(c1)nc(CCC(=O)NCC(=O)Nc1ccc(F)c(F)c1F)n2C,-2.3,/,-5.9,43.5*
CCn1c(SC)nnc1-c1nn(-c2ccccc2)ccc1=O,-1.0,-2.9,-2.2,43.1*
C[C@@H]1CN([C@@H](C)CO)C(=O)c2cc(-c3ccc(F)cc3)cnc2O[C@H]1CN(C)Cc1ccc(F)cc1,-0.7,/,/,/
COCCN(C)C(=O)CC1C(=O)NCCN1CC(c1ccccc1)c1ccccc1 (configuration not stated),2.1,-1.0,4.7,44.4*
CCCCN(C)Cc1c(C)[nH]c2ccccc2c1=O,-1.8,-2.1,-4.9,43.3*
CN1C(=O)c2cc(NS(=O)(=O)c3ccccc3F)ccc2OC[C@@H]2O[C@H](CC(=O)NC3Cc4ccccc4C3)CC[C@H]21,/,/,3.1,-0.1
COc1ccc(S(=O)(=O)N(C(=O)C(C)C)c2ccc3oc(=O)sc3c2)cc1,11.1*,1.6,-3.4,0.0
C=CCN1C(=O)C2(NNc3ccccc3O2)c2ccccc21 (configuration not stated),/,-9.3,/,/
COc1ccccc1-c1cnc2c(c1)C(=O)N([C@H](C)CO)C[C@@H](C)[C@@H](CN(C)Cc1cncnc1)O2,0.4,/,5.9,-0.1
CSCc1cc(C(=O)NC2CC2)c(N)s1,0.2,/,73.9*,-0.1
COc1ccc(-c2cc(C)no2)cc1S(=O)(=O)N1CCN(c2cccc(C)c2)C(C)C1 (configuration not stated),-2.9,-10.5,-7.1,-0.1
O=C(NC(=S)Nc1cc(S(=O)(=O)N2CCOCC2)ccc1O)c1ccco1,1.7,-8.8,0.1,5.5*
O=C(NCCc1ccncc1)Nc1ccc(Cl)cc1,/,2.2,/,/
CNC(=O)C[C@H]1CC[C@H]2[C@@H](COC[C@H](O)CN2C(=O)c2ccc3c(c2)OCO3)O1,1.4,/,-27.2,-0.1
CNS(=O)(=O)c1ccc(NC(=S)Nc2ccc3c(c2)OCO3)cc1,-0.1,-3.0,-2.9,43.5*
CO[C@H]1CN(C)C(=O)c2ccc(NC(=O)c3ccccc3F)cc2OC[C@@H](C)NC[C@H]1C,-1.3,/,-7.2,0.0
CCOc1cc(NC(=S)NCCc2ccccc2)c(OCC)cc1NC(C)=O,-2.1,1.7,4.4,43.4*
CO[C@@H]1CN(C)C(=O)c2ccc(NC(C)=O)cc2OC[C@@H](C)N(Cc2nccs2)C[C@H]1C,0.0,/,9.9,-0.1
SMILES,CFTR F508del cor,dFosB activator,S100A4 MyoIIA,FGF22 binding
C[C@H](CO)N1C[C@H](C)[C@H](CN(C)C)Oc2ccc(NC(=O)Nc3ccc4c(c3)OCO4)cc2C1=O,-0.5,/,0.1,0.1
Cc1cc(C(=O)N/N=C/c2ccc3c(c2)OCO3)c2ccccc2n1,19.4*,12.3,-2.0,-0.1
O=C(c1cc(-c2ccc(Cl)cc2)on1)N1CCOCC1,/,-6.8,-3.1,/
Cc1ccccc1C(=O)NC1CCN(CC(=O)Nc2ccc3c(c2)OCCO3)CC1,-2.7,4.6,-3.1,42.7
COc1ccc2c3c(n(C)c2c1)[C@@H](CO)N(Cc1cccc(F)c1)CC31CCN(C)CC1,1.9,/,/,0.0
COC(=O)c1c(NC(=O)CC2SC(N)=NC2=O)sc(C)c1C (configuration not stated),-1.1,-0.1,0.6,43.6*
O=C(Nc1ccc(F)c(Cl)c1)Nc1cnccn1,0.1,2.8,-7.0,44.3*
Cc1ccccc1-c1ccc2c(c1)O[C@@H](CN(C)Cc1ccc(C(=O)O)cc1)[C@@H](C)CN([C@@H](C)CO)S2(=O)=O,0.0,/,-14.0,0.1
COc1ccc(-c2csc(NC(=S)NC(=O)/C=C/c3ccco3)n2)cc1OC,9.7*,-6.3,6.8,-0.1
CN1CCN(c2ccc(NC(=O)c3ccc(-c4ccc(Br)cc4)o3)cc2)CC1,-4.9,40.6*,21.2,0.5
Cc1cc(NC(=O)COc2ccccc2C)no1,0.6,4.9,1.0,44.1*
CCC(=O)Oc1ccc(C(=O)Nc2ccccc2C(=O)NCC(C)C)cc1,0.9,-7.4,0.7,0.1
Cc1ccccc1-c1cnc2c(c1)C(=O)N([C@H](C)CO)C[C@@H](C)[C@H](CN(C)Cc1cncnc1)O2,-1.5,/,/,/
CCN1[C@@H]2c3ccc(-c4ccccc4F)c(=O)n3C[C@H]1[C@H](CO)[C@H]2C(=O)NCCOC,-1.9,/,-24.4,-0.3
C[C@@H]1CN([C@H](C)CO)S(=O)(=O)c2ccc(/C=C/c3ccccc3)cc2O[C@H]1CN(C)C,-4.0,/,-1.7,0.0
Cc1c(C(=O)N2CCCCC2)oc2ccccc12,-1.2,-5.5,-1.8,43.2*
CNC(=O)C[C@@H]1CC[C@H]2[C@H](COc3ccc(NC(=O)c4ccccc4Cl)cc3C(=O)N2C)O1,2.0,/,-43.8,0.1
COc1ccc(/C=C2\SC(=S)N(CC(=O)NC3C=CS(=O)(=O)C3)C2=O)cc1 (configuration not stated),-3.3,85.3*,5.9,0.1
O=C(OCc1cc([N+](=O)[O-])cc2c1OCOC2)c1ccccn1,0.2,3.9,2.6,43.0*
COc1ccc(CN(C)C[C@H]2Oc3ccc(NC(=O)C4CCCCC4)cc3CC(=O)N([C@H](C)CO)C[C@H]2C)cc1,0.9,/,-3.7,0.4
COc1ccc2[nH]c(=O)c(CN(Cc3ccccc3)C(=S)NCC3CCCO3)cc2c1 (configuration not stated),-1.1,-4.4,-5.3,43.8*
CCCC#Cc1ccc2c(c1)O[C@H](CN(C)Cc1ccccc1)[C@H](C)CN([C@@H](C)CO)S2(=O)=O,2.2,/,/,/
CCCC#Cc1ccc([C@@H]2[C@H](CO)N3CCCCN(C(=O)NC4CCCC4)C[C@@H]23)cc1,-0.3,/,1.4,-0.4
Cc1ccc(S(=O)(=O)Nc2ccc3c(c2)C(=O)N([C@H](C)CO)C[C@@H](C)[C@@H](CN(C)S(=O)(=O)c2ccc(Cl)cc2)O3)cc1,1.2,/,-12.5,-0.2
CO[C@H]1CN(C)C(=O)c2cc(NC(C)=O)ccc2OC[C@H](C)N(C(=O)c2ccncc2)C[C@@H]1C,-0.8,/,-4.0,-0.4
